Test [1] addresses CK2 (catalytic α and regulatory β subunits complex) (Homo sapiens, UniProt P67870+P68400). Put plainly: In vitro phosphorylation by CK2, HPLC quantification. Type of test: biochemical. As to conditions: for reduction of phosphorylation by addition of Ca2+: CK2, 37 °C.
The target of test [2] is transducin β (Trd) 325-340 (UniProt P62873). The test is described as follows: ITC, peptide titrated into centrin. The note with it: reference: wild type C-HsCen1; sites T138. In general terms: Isothermal titration calorimetry measures the heat released or taken up as one component is titrated into another.
Test [3] concerns the target human centrin 1, full-length (human) (UniProt Q12798). Put plainly: ITC.
Another test deals with C-HsCen2-S158D. Put plainly: ITC, peptide binding to C-HsCen2 S158D. More on the design: species or system human. As to conditions: versus C-HsCen2 wild type. Summed up:
(§1)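 Recombinant human centrin (full-length or C-terminal domain; Asp variants made by double-PCR mutagenesis) was expressed in E. coli BL21(DE3), heat-treated at 63 °C, then purified by ion-exchange, phenyl and gel-filtration chromatography. ITC at 30 °C: 10 μM centrin titrated with 100 μM N-acetylated, C-amidated peptide in 50 mM MOPS, 100 mM NaCl, pH 7.5, plus 1 mM CaCl₂ or 2 mM EDTA. Dilution heats subtracted; data fitted for n, Ka and ΔH.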

The next test has as its system C-HsCen2-T138D. The test is described as follows: ITC, peptide binding to C-HsCen2 T138D. More on the design: species or system human. As to conditions: presence of Ca2+; versus C-HsCen2 wild type. Summed up:
as §1

The next test concerns C-HsCen2 T138D-S158D. Put plainly: ITC, peptide binding to C-HsCen2 T138D-S158D. As to conditions: presence of Ca2+; versus C-HsCen2 wild type. Also on record: species or system human. Summed up:
as §1

The subject of test [4] is HsCen1 (full-length human centrin 1). The test is described as follows: ITC, peptide binding to full-length HsCen1. As to conditions: absence of Ca2+. Summed up: as §1
The target in test [5] is T1, C-terminal domain of human centrin 1 (M93-Y172) (human, UniProt Q12798 93-172). The test is described as follows: ITC.
Test [6] addresses T2, human centrin 1, full-length (human, UniProt Q12798 1-172).
T2 sequence: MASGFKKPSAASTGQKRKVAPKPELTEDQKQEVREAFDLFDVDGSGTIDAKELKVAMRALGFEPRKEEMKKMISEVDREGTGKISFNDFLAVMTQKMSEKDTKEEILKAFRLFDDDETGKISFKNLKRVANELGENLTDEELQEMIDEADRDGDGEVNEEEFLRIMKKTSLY
The test is described as follows: ITC.

For test [7], the target named is T3, human centrin 1 T138D, full-length (human, UniProt Q12798 1-172, T138D).
T3 sequence: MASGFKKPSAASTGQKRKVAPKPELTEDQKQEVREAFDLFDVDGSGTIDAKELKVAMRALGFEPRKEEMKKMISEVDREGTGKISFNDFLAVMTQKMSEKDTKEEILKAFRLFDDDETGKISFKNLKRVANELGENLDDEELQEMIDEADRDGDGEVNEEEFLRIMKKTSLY
Put plainly: ITC.

In test [8] the target is T2, human centrin 1, full-length. The test is described as follows: ITC. This is another data set of the same source.
Test [9] concerns the target T3, human centrin 1 T138D, full-length. Put plainly: ITC. This is another data set of the same source.
Test [10] addresses T1, C-terminal domain of human centrin 1 …. Put plainly: ITC. This is another data set of the same source.
For test [11], the target named is T4, C-terminal domain of human centrin 2 (M93-Y172) (human, UniProt P41208 93-172). Put plainly: ITC.
Test [12] concerns the target C-terminal domain of human centrin 1 T138D (human). The test is described as follows: ITC.
The target in test [13] is T5, C-terminal domain of human centrin 2 T138D (human, UniProt P41208 93-172, T138D). Put plainly: ITC.
Test [14] deals with T6, C-terminal domain of human centrin 2 S158D (human, UniProt P41208 93-172, S158D). The test is described as follows: ITC.
Test [15] addresses T5, C-terminal domain of human centrin 2 …. Put plainly: ITC. The source holds these as a separate data set.
The target in test [16] is T4, C-terminal domain of human centrin 2 …. The test is described as follows: ITC. This is another data set of the same source.
In test [17] the target is C-terminal domain of human centrin 2 T138D-S158D (human, UniProt P41208 93-172, T138D | S158D). Put plainly: ITC.
Test [18] addresses T6, C-terminal domain of human centrin 2 …. Put plainly: ITC. The source holds these as a separate data set.
Where [19] appears, read: after 5 h, without Ca2+ (Fig. 1A, B).
The mark [20] stands for this setting: after 3 h at 37 °C, EGTA, HPLC peak integration.
Setting [21] is: after 3 h at 37 °C, presence of Ca2+.

One may read the stoichiometry N as the number of molecules, sites or subunits per partner or assembly.

Values joined by “and” are separate entries in the source; they are usually repeats but may differ in a detail not shown here. Equal entries are not always repeated. Where two headings read alike, the source gives them in different places.

Chain of CK2 (catalytic α and regulatory β subunits complex) (P68400 whole entry): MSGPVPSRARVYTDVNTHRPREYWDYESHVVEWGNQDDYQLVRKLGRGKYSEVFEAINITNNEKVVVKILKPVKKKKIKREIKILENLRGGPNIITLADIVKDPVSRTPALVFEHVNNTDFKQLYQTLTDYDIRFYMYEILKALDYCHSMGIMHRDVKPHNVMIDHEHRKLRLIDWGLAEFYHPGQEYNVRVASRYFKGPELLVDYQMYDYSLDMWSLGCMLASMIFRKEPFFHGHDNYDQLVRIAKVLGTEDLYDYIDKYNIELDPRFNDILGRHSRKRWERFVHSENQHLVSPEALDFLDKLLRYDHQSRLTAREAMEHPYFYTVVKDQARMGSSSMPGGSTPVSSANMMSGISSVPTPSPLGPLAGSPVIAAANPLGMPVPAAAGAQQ
Chain of CK2 (catalytic α and regulatory β subunits complex) (P67870 whole entry partner): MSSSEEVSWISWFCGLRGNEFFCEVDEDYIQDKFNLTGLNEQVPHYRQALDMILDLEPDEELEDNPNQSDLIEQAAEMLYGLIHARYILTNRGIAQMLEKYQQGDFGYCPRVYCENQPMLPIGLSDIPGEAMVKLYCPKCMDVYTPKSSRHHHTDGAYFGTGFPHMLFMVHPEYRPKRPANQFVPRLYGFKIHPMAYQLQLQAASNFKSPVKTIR
T5 sequence (P41208 93-172 T138D): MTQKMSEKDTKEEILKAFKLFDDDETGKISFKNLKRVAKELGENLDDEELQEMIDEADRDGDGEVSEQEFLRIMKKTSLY
T4 sequence (P41208 93-172): as the sequence (P41208 93-172 T138D) above, with D46T counted along it
T6 sequence (P41208 93-172 S158D): as the sequence (P41208 93-172 T138D) above, with D46T, S66D counted along it
Chain of C-terminal domain of human centrin 2 T138D-S158D (P41208 93-172 T138D/S158D): as the sequence (P41208 93-172 T138D) above, with S66D counted along it

As to “C-HsCen2-S158D: S158D phosphomimetic variant of the C-terminal domain of human centrin 2”, the “factor of reduction of the phosphorylation rate at T138” value is given as 1.36 in test [1] (C-HsCen2-S158D versus S158A variant, without Ca2+) and 2.1 in test [1] (C-HsCen2-S158D, presence of Ca2+).
Regarding “human centrin 1 (HsCen1) C-terminal domain, 93-172 (from UniProt Q12798) C-HsCen1 T138E”, in test [2], the “other: Ka” value is reported as “weaker; reference 0.54 (0.3)”.
In the case of “C-HsCen2-K131N: K131N variant of the C-terminal domain of human centrin 2”, in [1] (after 5 h), the “increase in phosphorylation by the mutation versus wild type” value is listed as 12%. Besides, the “protein phosphorylated by CK2” value in test [1] (setting [19]) is listed as 60%.
Consider “HsTrBW332L, transducin β peptide 325-340 W332L”, for which, in test [3], the Ka amounted to 130000 M⁻¹ and the dH is -10.6 kcal/mol.
Take “C-HsCen1: C-terminal domain (M93-Y172) of human centrin 1, recombinant; here as CK2 substrate”: the “reduction of phosphorylation by addition of Ca2+” value in test [1] stood at 30%. The “protein phosphorylated by CK2” value in test [1] (setting [20]) is recorded as 62%; in test [1] (setting [21]) it was 30%; in [1] (setting [19]), 80%; in test [1] (after 10 h, presence of EGTA), 95%; in test [1] (after 48 h, presence of Ca2+), 80%. Besides, the “time after which 95% phosphorylation was achieved” value in test [1] (presence of Ca2+) came to 48 h.
As for “C-HsCen1N131K: N131K variant of the C-terminal domain of human centrin 1”, in test [1], the “reduction of phosphorylation by addition of Ca2+” value was found to be 40%. Further, the “reduction of phosphorylation by the mutation versus wild type” value in test [1] (after 5 h) was found to be 30%. For the same molecule, the “protein phosphorylated by CK2” value in [1] (setting [19]) is recorded as 50%.
Regarding 641-RADLHHQHSVLHRALQAWVT-660 [R17-Sfi1], in the test with C-HsCen2-S158D (absence of Ca2+), the “factor of reduction of affinity by the S158D mutation” value was 4.7. Moreover, the “factor of increase of affinity by the S158D mutation” value with C-HsCen2-S158D (presence of Ca2+) is on record as 5. In addition, the “factor of increase of affinity by the T138D mutation” value in the test with C-HsCen2-T138D was 3. In the test on C-HsCen2 T138D-S158D, the “factor of increase of affinity by the T138D-S158D double mutation” value is listed as 2. In addition, the “factor of decrease of binding constant of HsCen1 compared with R18-Sfi1” value in [4] was determined as 10.
For the molecule “HsTrB, transducin β-derived peptide 325-340 (last WD repeat)”, in test [3], the Ka was 170000 M⁻¹ and the dH is -12.2 kcal/mol.
Regarding “human centrin 1 (HsCen1) C-terminal domain, 93-172 (from UniProt Q12798) C-HsCen1 T138D”, the “other: Ka” value in test [2] is given as “weaker; reference 0.54 (0.3)”.
With “C-HsCen2: C-terminal domain (M93-Y172) of human centrin 2, recombinant; here as CK2 substrate”, the “protein phosphorylated by CK2” value in [1] (setting [20]) worked out at 45%; in test [1] (setting [21]), 15%; in [1] (setting [19]) it was 48%; in test [1] (after 48 h, presence of Ca2+) it was 50%.
For Ac-SQHNRQLLRGALRRWK-NH2 [HsSfiR18, repeat 18 peptide of human Sfi1 (677-692)], the Ka in [5] was found to be 8.15e+07 M⁻¹; in test [6], 2.49e+08 M⁻¹; in test [7], 2.39e+08 M⁻¹; in test [8] it was 3.47e+06 M⁻¹; in test [9], 875000 M⁻¹; in test [10], 3.56e+06 M⁻¹. Besides, the dH is -22.5 kcal/mol in test [5]; -35.5 kcal/mol in test [6]; -36.7 kcal/mol in [7]; -34.7 kcal/mol in [8]; -36.4 kcal/mol in test [9]; -29.8 kcal/mol in test [10]. The “stoichiometry N” value in test [5] stood at 0.99; in test [6] it was 0.88; in test [7] it was 0.77; in [8] it was 0.88; in test [9] it was 0.83; in test [10] it was 1.03.
Take Ac-TVWAQLARHLVSHQHHLDAR-NH2 [HsSfi1R17inv, repeat 17 peptide of human Sfi1 in reversed sequence orientation]: the Ka in test [5] was determined as 1.49e+08 M⁻¹; in test [10] it was 690000 M⁻¹. Moreover, the dH in test [5] was -21.6 kcal/mol; in test [11], -20.1 kcal/mol and -22 kcal/mol; in test [10], -26.6 kcal/mol. The “stoichiometry N” value is 0.8 in [5]; 0.91 and 1.09 in [11]; 0.825 in test [10].
In the case of Ac-MAVATGSWDSFLKIWN-NH2 [HsTrB, transducin β-derived peptide 325-340 (last WD repeat)], the dH in test [12] is -9.97 kcal/mol. In test [7], the Ka was found to be 180000 M⁻¹, the dH was -8.14 kcal/mol and the “stoichiometry N” value was 0.75.
In the case of Ac-RADLHHQHSVLHRALQAWVT-NH2 [HsSfiR17, repeat 17 peptide of human Sfi1 (641-660)], the Ka in test [5] was determined as 1.25e+08 M⁻¹; in test [8], 347000 M⁻¹; in test [13] it was 230000 M⁻¹; in [11], 190000 M⁻¹; in test [14], 40000 M⁻¹; in test [15], 4.54e+07 M⁻¹. Moreover, the Ka in [16] was determined as 1.82e+07 M⁻¹; in [17], 3.5e+07 M⁻¹; in test [18], 1.01e+08 M⁻¹; in test [10], 120000 M⁻¹. The dH in test [5] is -18 kcal/mol; in test [8], -19.2 kcal/mol; in test [13], -9.76 kcal/mol; in test [11], -31.3 kcal/mol; in [14], -38.5 kcal/mol; in test [15], -24.3 kcal/mol. For the same molecule, the dH in [16] is -20.2 kcal/mol; in test [17] it was -22.4 kcal/mol; in [18] it was -25.9 kcal/mol; in test [10], -43.1 kcal/mol. Also, the “stoichiometry N” value came to 1.21 in test [5]; 1.12 in [8]; 0.75 in test [13]; 0.72 in test [11]; 0.77 in test [14]; 0.86 in test [15]. For the same molecule, the “stoichiometry N” value in test [16] worked out at 0.95; in test [17] it was 0.91; in test [18] it was 0.7; in [10] it was 0.88.

The values above are taken from publication PMC4050191 (FEBS Open Bio, 2014).
